In ChEMBL document CHEMBL5608193, “Discovery of bivalent small molecule degraders of cyclin-dependent kinase 7 (CDK7)” (Eur J Med Chem, 2024):
Activity calls are given as the source filed them. No cut-off for these calls is given here.

What was measured:
[1] = system: OVCAR-3; assay: Antiproliferative activity against human OVCAR-3 cells assessed as cell viability measured after 72 hrs by CellTiter-Glo assay; type: functional, cell-based; settings: OVCAR-3, 72 h
Outline: (§1)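 Cells grown in RPMI 1640 with 10% heat-inactivated FBS and penicillin/streptomycin at 37 °C, 5% CO2, mycoplasma-negative. Seeded at 10^4/ml. Compounds dispensed digitally from 10 mM or 1 mM DMSO stocks, DMSO equalized, triplicate wells. After 72 h, CellTiter-Glo added for 10–15 min at room temperature and luminescence read.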

[2] = system: MOLT-4; assay: Antiproliferative activity against human MOLT-4 cells assessed as cell viability measured after 72 hrs by CellTiter-Glo assay; type: functional, cell-based; settings: MOLT-4, 72 h; outline: as §1
[3] = Tmax in male CD1 mouse at 3 mg/kg, IV measured upto 24 hrs by LC-MS/MS-39 analysis; type: ADME, organism-based; settings: in vivo
Outline: (§2)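 Three male CD1 mice given a single 3 mg/kg intravenous dose. Plasma prepared on ice by centrifugation (2000 g, 5 min, 4 °C) within 15 min, held at about −70 °C. Acetonitrile precipitation, then LC-MS/MS quantitation. Mean ± SD, n=3.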

[4] = target: T1, von Hippel-Lindau disease tumor suppressor/Cyclin-dependent kinase 7 (Homo sapiens) (UniProt P50613+P40337); assay: PROTAC activity at CDK7/VHL in human Jurkat cells assessed as degradation of CDK7 in presence of 10 uM YKL-5-167 at 0.1 uM measured after 6 hrs incubation by immunoblot analysis; type: cell-based
Outline: (§3)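 Jurkat cells pretreated 2 h with MG132, MLN-4924, YKL-5–167 or a VHL ligand, then given degrader for 6 h. CDK7 immunoblotted: RIPA lysis, SDS-PAGE, anti-CDK7 1:1000, IRDye secondaries.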

[5] = Cmax in male CD1 mouse at 10 mg/kg, IP measured upto 24 hrs by LC-MS/MS-39 analysis; type: ADME, organism-based; settings: in vivo
Outline: (§4)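 Male CD1 mice, n=3, one 10 mg/kg intraperitoneal dose. Blood sampled at 0, 0.25, 0.5, 1, 2, 4, 6, 8 and 24 h. Kept on wet ice and spun to plasma (2000 g, 5 min, 4 °C) within 15 min, stored at about −70 °C. Protein precipitation with acetonitrile, then LC-MS/MS. Values are mean ± SD of three mice.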

[6] = Observed volume of distribution at steady state in male CD1 mouse at 3 mg/kg, IV measured upto 24 hrs by LC-MS/MS-39 analysis; type: ADME, organism-based; settings: in vivo, read-out: Vdss; outline: as §2
[7] = target: T1, von Hippel-Lindau disease tumor suppressor/Cyclin-dependent kinase 7 (Homo sapiens); assay: PROTAC activity at CDK7/VHL in human Jurkat cells assessed as degradation of MAT1 measured at 0.1 to 5 uM after 6 hrs incubation by Western blotting analysis; type: cell-based; settings: dose 0.1-5 µM
Outline: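 Jurkat and OVCAR3 cells treated 6 h across a concentration series. Blots probed for CDK7, MAT1 (1:1000) and Cyclin H (1:1000) overnight at 4 °C, with β-actin control and IRDye secondaries.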

[8] = target: von Hippel-Lindau disease tumor suppressor/Cyclin-dependent kinase 2 (Homo sapiens) (UniProt P24941+P40337); assay: PROTAC activity at CDK2/VHL in human Jurkat cells assessed as degradation of CDK7 measured at 10 to 500 nM after 6 hrs incubation by Western blotting analysis; type: cell-based; settings: dose 10-500 nM
[9] = target: T1, von Hippel-Lindau disease tumor suppressor/Cyclin-dependent kinase 7 (Homo sapiens); assay: PROTAC activity at CDK7/VHL in human Jurkat cells assessed as degradation of CDK7 in presence of 1 uM MLN-4924 at 0.1 uM measured after 6 hrs incubation by immunoblot analysis; type: cell-based; outline: as §3
[10] = AUClast in male CD1 mouse at 10 mg/kg, IP measured upto 24 hrs by LC-MS/MS-39 analysis; type: ADME, organism-based; settings: in vivo; outline: as §4
[11] = target: T1, von Hippel-Lindau disease tumor suppressor/Cyclin-dependent kinase 7 (Homo sapiens); assay: PROTAC activity at CDK7/VHL in human Jurkat cells assessed as degradation of CDK7 in presence of 0.5 uM MG132 at 0.1 uM measured after 6 hrs incubation by immunoblot analysis; type: cell-based; outline: as §3
[12] = target: von Hippel-Lindau disease tumor suppressor/Cyclin-dependent kinase 1 (Homo sapiens) (UniProt P06493+P40337); assay: PROTAC activity at CDK1/VHL in human Jurkat cells assessed as degradation of CDK7 measured at 10 to 500 nM after 6 hrs incubation by Western blotting analysis; type: cell-based; settings: dose 10-500 nM
[13] = Cmax in male CD1 mouse at 3 mg/kg, IV measured upto 24 hrs by LC-MS/MS-39 analysis; type: ADME, organism-based; settings: in vivo; outline: as §2
[14] = system: Jurkat; assay: Antiproliferative activity against human Jurkat cells assessed as cell viability measured after 72 hrs by CellTiter-Glo assay; type: functional, cell-based; outline: as §1
[15] = target: T1, von Hippel-Lindau disease tumor suppressor/Cyclin-dependent kinase 7 (Homo sapiens); assay: PROTAC activity at CDK7/VHL in human A549 cells assessed as degradation of CDK7 measured at 0.1 to 5 uM measured after 6 hrs incubation by immunoblot analysis; type: cell-based; settings: dose 0.1-5 µM
[16] = Observed clearance in male CD1 mouse at 3 mg/kg, IV measured upto 24 hrs by LC-MS/MS-39 analysis; type: ADME, organism-based; settings: in vivo; outline: as §2
[17] = system: Jurkat; assay: Potency index, ratio of YKL-5-167 IC50 to test compound IC50 for antiproliferative activity against human Jurkat cells assessed as cell viability measured after 72 hrs by CellTiter-Glo assay; type: functional
[18] = AUClast in male CD1 mouse at 3 mg/kg, IV measured upto 24 hrs by LC-MS/MS-39 analysis; type: ADME, organism-based; settings: in vivo; outline: as §2
[19] = Half life in male CD1 mouse at 10 mg/kg, IP measured upto 24 hrs by LC-MS/MS-39 analysis; type: ADME, organism-based; settings: in vivo; outline: as §4
[20] = system: A549; assay: Antiproliferative activity against human A549 cells assessed as cell viability measured after 72 hrs by CellTiter-Glo assay; type: functional, cell-based; settings: A549, 72 h; outline: as §1
[21] = Half life in male CD1 mouse at 3 mg/kg, IV measured upto 24 hrs by LC-MS/MS-39 analysis; type: ADME, organism-based; settings: in vivo; outline: as §2
[22] = target: T1, von Hippel-Lindau disease tumor suppressor/Cyclin-dependent kinase 7 (Homo sapiens); assay: PROTAC activity at CDK7/VHL in human Jurkat cells assessed as degradation of CDK7 at 1 uM measured after 16 hrs incubation by immunoblot analysis relative to control; type: cell-based
Outline: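 Jurkat cells given VHL-recruiting compounds at 0.1 or 1 μM for 16 h. RIPA lysis, BCA normalization, 4–20% SDS-PAGE, nitrocellulose transfer. CDK7 (1:1000) and β-actin probed overnight at 4 °C, IRDye secondaries, Odyssey detection. Quantified against control, mean ± SEM from three independent biological replicates.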

[23] = Tmax in male CD1 mouse at 10 mg/kg, IP measured upto 24 hrs by LC-MS/MS-39 analysis; type: ADME, organism-based; settings: in vivo; outline: as §4

Cc1ncsc1-c1ccc([C@H](C)NC(=O)[C@@H]2C[C@@H](O)CN2C(=O)[C@@H](NC(=O)CCCC#Cc2ccc(C(=O)Nc3n[nH]c4c3CN(C(=O)N[C@H](CN(C)C)c3ccccc3)C4(C)C)cc2)C(C)(C)C)cc1
IC50 [1]: 780 nM
IC50 [2]: 89 nM
Tmax [3]: 4.98 min
Activity [4]: inactive
Cmax [5]: 3.39 µM
Vd [6]: 0.345 L/kg
Activity [7]: Active
Activity [8]: inactive
Activity [9]: inactive
AUClast [10]: 19.4 µM·h
Activity [11]: inactive
Activity [12]: inactive
Cmax [13]: 17.1 µM
IC50 [14]: 160 nM
Activity [15]: Dose-Dependent Effect
clearance [16]: 8.3 mL/min/kg
Ratio [17]: 7
AUClast [18]: 6.12 µM·h
t1/2 [19]: 2.82 h
IC50 [20]: 332 nM
t1/2 [21]: 3.76 h
Activity [22]: 95%
Tmax [23]: 1 h
